# Laboratory results as given in ChEMBL document CHEMBL1125337, “Synthesis and antibacterial activity of a series of basic amides of teicoplanin and deglucoteicoplanin with polyamines” (J Med Chem, 1992).
# Legend:
# [1] = Association constant to Ac2-L-Lys-D-Ala-D-Ala determined at pH 9; Value ranges from 5E4-7.5E4
# Enterococcus faecalis = assay: Minimum inhibitory concentration against Enterococcus faecalis ATCC 7080; type: functional
# Outline: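 Microbroth dilution MIC (µg/mL), final inoculum 10^4 cfu/mL, incubated 24 h at 37 °C in air.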
# Escherichia coli [2] = assay: Minimum inhibitory concentration against Escherichia coli L 47; type: functional
# Outline: (§1)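 MIC (µg/mL) by microbroth dilution in Iso-Sensitest broth; final inoculum 10^4 cfu/mL; 24 h at 37 °C in air.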
# Proteus vulgaris [3] = assay: Minimum inhibitory concentration against Proteus vulgaris ATCC 881; type: functional; outline: as §1
# Pseudomonas aeruginosa [4] = assay: Minimum inhibitory concentration against Pseudomonas aeruginosa ATCC 10145; type: functional; outline: as §1
# Staphylococcus aureus = assay: Minimum inhibitory concentration against Staphylococcus aureus L 165; type: functional; outline: as §1
# Streptococcus pyogenes [5] = assay: Efficacy of compound administered subcutaneously against Streptococcus pyogenes L 49 Septicemia in mouse; type: functional; details: sc
# Outline: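 Mice were infected intraperitoneally with about 10^5 Strep. pyogenes L 49 cells, about 100 times the 50% lethal dose. Groups of 5–8 mice were treated once right after challenge, by the route stated in the line. ED50 (mg/kg) was derived from percentage survival at each dose on day 7 (Spearman-Kärber).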
# Streptococcus pyogenes [6] = assay: Minimum inhibitory concentration of compound was determined against Streptococcus pyogenes L 49 in mouse; type: functional
# [7] = tested on: Staphylococcus epidermidis; assay: Minimum inhibitory concentration against Staphylococcus epidermidis ATCC 12228; type: functional; outline: as §1
# Streptococcus pneumoniae = assay: Minimum inhibitory concentration against Streptococcus pneumoniae L 44; type: functional
# Outline: (§2)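 MIC (µg/mL) by microbroth dilution in Todd-Hewitt broth, final inoculum 10^4 cfu/mL, incubated 24 h at 37 °C in air.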
# [8] = tested on: Staphylococcus haemolyticus; assay: Minimum inhibitory concentration against Staphylococcus haemolyticus L 602; type: functional; outline: as §1
# Streptococcus pyogenes [9] = assay: Minimum inhibitory concentration against Streptococcus pyogenes L 49; type: functional; outline: as §2
# Bacteroides fragilis [10] = assay: Minimum inhibitory concentration of compound was determined against Bacteroides fragilis L 1236; type: functional
# Outline: (§3)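 Microbroth dilution MIC (µg/mL) in Wilkins-Chalgren broth, final inoculum 10^5 cfu/mL, incubated 48 h in an anaerobic chamber.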
# Bacteroides fragilis [11] = assay: Minimum inhibitory concentration of compound was determined against Bacteroides fragilis L 1010; type: functional; outline: as §3
# Bacteroides fragilis [12] = assay: Minimum inhibitory concentration of compound was determined against Bacteroides fragilis L 1011; type: functional; outline: as §3
# Enterobacter cloacae [13] = assay: Minimum inhibitory concentration of compound was determined against Enterobacter cloacae L 1485; type: functional; outline: as §1
# Enterobacter cloacae [14] = assay: Minimum inhibitory concentration of compound was determined against Enterobacter cloacae L 1504; type: functional; outline: as §1
# Escherichia coli [15] = assay: Minimum inhibitory concentration of compound was determined against Escherichia coli L 1153; type: functional; outline: as §1
# Escherichia coli [16] = assay: Minimum inhibitory concentration of compound was determined against Escherichia coli L 1347; type: functional; outline: as §1
# Escherichia coli [17] = assay: Minimum inhibitory concentration of compound was determined against Escherichia coli L 1484; type: functional; outline: as §1
# Escherichia coli [18] = assay: Minimum inhibitory concentration of compound was determined against Escherichia coli L 1513; type: functional; outline: as §1
# Escherichia coli [19] = assay: Minimum inhibitory concentration of compound was determined against Escherichia coli L 1536; type: functional; outline: as §1
# Escherichia coli [20] = assay: Minimum inhibitory concentration of compound was determined against Escherichia coli L 1572; type: functional; outline: as §1
# Klebsiella pneumoniae [21] = assay: Minimum inhibitory concentration of compound was determined against Klebsiella pneumoniae L 1481; type: functional; outline: as §1
# Klebsiella pneumoniae [22] = assay: Minimum inhibitory concentration of compound was determined against Klebsiella pneumoniae L 1499; type: functional; outline: as §1
# Proteus mirabilis [23] = assay: Minimum inhibitory concentration of compound was determined against Proteus mirabilis L 1157; type: functional; outline: as §1
# Proteus mirabilis [24] = assay: Minimum inhibitory concentration of compound was determined against Proteus mirabilis L 1356; type: functional; outline: as §1
# Proteus vulgaris [25] = assay: Minimum inhibitory concentration of compound was determined against Proteus vulgaris L 1539; type: functional; outline: as §1
# Pseudomonas aeruginosa [26] = assay: Minimum inhibitory concentration of compound was determined against Pseudomonas aeruginosa L 1348; type: functional; outline: as §1
# Pseudomonas aeruginosa [27] = assay: Minimum inhibitory concentration of compound was determined against Pseudomonas aeruginosa L 1138; type: functional; outline: as §1
# Pseudomonas aeruginosa [28] = assay: Minimum inhibitory concentration of compound was determined against Pseudomonas aeruginosa L 1533; type: functional; outline: as §1
# Serratia marcescens [29] = assay: Minimum inhibitory concentration of compound was determined against Serratia marcescens L 1506; type: functional; outline: as §1
# Salmonella typhimurium = assay: Minimum inhibitory concentration of compound was determined against Salmonella Typhimurium L 35; type: functional, Salmonella enterica subsp. enterica serovar Typhimurium; details: Salmonella enterica; outline: as §1
# Shigella sonnei = assay: Minimum inhibitory concentration of compound was determined against Shigella sonnei L 363; type: functional; outline: as §1
# Shigella dysenteriae = assay: Minimum inhibitory concentration of compound was determined against Shigella dysentariae L155; type: functional
# Serratia marcescens [30] = assay: Minimum inhibitory concentration of compound was determined against Serratia marcescens L 1488; type: functional; outline: as §1
# Pseudomonas aeruginosa [31] = assay: Minimum inhibitory concentration of compound was determined against Pseudomonas aeruginosa L 1498; type: functional; outline: as §1
smiles,measurement,setting,value
NCCCCNCCCNC(=O)[C@H]1NC(=O)[C@H]2NC(=O)[C@H](NC(=O)[C@@H]3NC(=O)[C@H]4NC(=O)[C@@H](Cc5ccc(c(Cl)c5)Oc5cc3cc(c5O)Oc3ccc(cc3Cl)[C@H]2O)NC(=O)[C@H](N)c2ccc(O)c(c2)Oc2cc(O)cc4c2)c2ccc(O)c(c2)-c2c(O)cc(O)cc21,Ka,[1],75000 M⁻¹
same,MIC,Enterococcus faecalis,0.125 µg/mL
same,MIC,Escherichia coli [2],2 µg/mL
same,MIC,Proteus vulgaris [3],32 µg/mL
same,MIC,Pseudomonas aeruginosa [4],8 µg/mL
same,MIC,Staphylococcus aureus,0.063 µg/mL
same,ED50,Streptococcus pyogenes [5],0.31 mg/kg
same,MIC,Streptococcus pyogenes [6],0.06 µg/mL
same,MIC,[7],0.063 µg/mL
same,MIC,Streptococcus pneumoniae,0.125 µg/mL
same,MIC,[8],0.063 µg/mL
same,MIC,Streptococcus pyogenes [9],0.063 µg/mL
CNCCCN(C)C(=O)[C@H]1NC(=O)[C@H]2NC(=O)[C@H](NC(=O)[C@@H]3NC(=O)[C@H]4NC(=O)[C@@H](Cc5ccc(c(Cl)c5)Oc5cc3cc(c5O)Oc3ccc(cc3Cl)[C@H]2O)NC(=O)[C@H](N)c2ccc(O)c(c2)Oc2cc(O)cc4c2)c2ccc(O)c(c2)-c2c(O)cc(O)cc21,MIC,Bacteroides fragilis [10],64 µg/mL
same,MIC,Bacteroides fragilis [11],32 µg/mL
same,MIC,Bacteroides fragilis [12],32 µg/mL
same,MIC,Enterobacter cloacae [13],32 µg/mL
same,MIC,Enterobacter cloacae [14],32 µg/mL
same,MIC,Enterococcus faecalis,0.125 µg/mL
same,MIC,Escherichia coli [15],4 µg/mL
same,MIC,Escherichia coli [16],8 µg/mL
same,MIC,Escherichia coli [17],16 µg/mL
same,MIC,Escherichia coli [18],8 µg/mL
same,MIC,Escherichia coli [19],8 µg/mL
same,MIC,Escherichia coli [20],8 µg/mL
same,MIC,Escherichia coli [2],2 µg/mL
same,MIC,Klebsiella pneumoniae [21],16 µg/mL
same,MIC,Klebsiella pneumoniae [22],32 µg/mL
same,MIC,Proteus mirabilis [23],64 µg/mL
same,MIC,Proteus mirabilis [24],32 µg/mL
same,MIC,Proteus vulgaris [3],32 µg/mL
same,MIC,Proteus vulgaris [25],128 µg/mL
same,MIC,Pseudomonas aeruginosa [26],16 µg/mL
same,MIC,Pseudomonas aeruginosa [4],16 µg/mL
same,MIC,Pseudomonas aeruginosa [27],64 µg/mL
same,MIC,Pseudomonas aeruginosa [28],128 µg/mL
same,MIC,Staphylococcus aureus,0.063 µg/mL
same,MIC,Serratia marcescens [29],32 µg/mL
same,MIC,Salmonella typhimurium,16 µg/mL
same,ED50,Streptococcus pyogenes [5],1.25 mg/kg
same,MIC,Shigella sonnei,8 µg/mL
same,MIC,Streptococcus pyogenes [6],0.06 µg/mL
same,MIC,Shigella dysenteriae,4 µg/mL
same,MIC,[7],0.063 µg/mL
same,MIC,Serratia marcescens [30],16 µg/mL
same,MIC,Streptococcus pneumoniae,0.125 µg/mL
same,MIC,[8],0.063 µg/mL
same,MIC,Streptococcus pyogenes [9],0.063 µg/mL
same,MIC,Pseudomonas aeruginosa [31],128 µg/mL
